Values belong to the molecule of their own block, whether it stands above or below them. Activity calls are given as the source filed them. The calls are words filed in the database; no cut-off is given here.
Legend:
[1] = (§1) Distribution coefficient between 1-Octanol and phosphate buffer at pH7.4; format: physicochemical; details: 1-octanol/phosphate buffer, pH 7.4
Rattus norvegicus [2] = assay: The antihypertensive activity as percentage fall in systolic blood pressure in spontaneously hypertensive rats after a period of 1 hr for a dose of 100 mg/kg po; format: functional, Artery
In short: (§2)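 Male Okamoto-Aoki SHR, trained, in groups of four matched for mean systolic pressure; one group per run received water vehicle. Oral dosing in water (0.1 mL per 10 g) on two consecutive mornings. After the day-2 dose, rats were restrained at 30.0 ± 1.0 °C. Systolic pressure was read by tail cuff (inflated to 300 mmHg, first pulse) at 1–4 h. % fall is versus the untreated control group, by 1-tail t test (p ≤ 0.05).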

Rattus norvegicus [3] = assay: Antihypertensive activity as percentage fall in systolic blood pressure in spontaneously hypertensive rats after a period of 4 hr for a dose of 50 mg/kg; format: functional, organism-based; design: dose 50 mg/kg; details: Artery; in short: as §2
Rattus norvegicus [4] = assay: The antihypertensive activity as percentage fall in systolic blood pressure in spontaneously hypertensive rats after a period of 3 hr for a dose of 100 mg/kg po; format: functional, Artery; in short: as §2
Rattus norvegicus [5] = assay: Antihypertensive activity as percentage fall in systolic blood pressure in spontaneously hypertensive rats after a period of 2 hr for a dose of 50 mg/kg; format: functional, organism-based; design: dose 50 mg/kg; details: Artery; in short: as §2
Rattus norvegicus [6] = assay: Antihypertensive activity as percentage fall in systolic blood pressure in spontaneously hypertensive rats after a period of 3 h for a dose of 50 mg/kg; format: functional, organism-based; design: dose 50 mg/kg; details: Artery; in short: as §2
Rattus norvegicus [7] = assay: The antihypertensive activity as percentage fall in systolic blood pressure in spontaneously hypertensive rats after a period of 2 hr for a dose of 100 mg/kg po; format: functional, Artery; in short: as §2
Rattus norvegicus [8] = assay: Antihypertensive activity as percentage fall in systolic blood pressure in spontaneously hypertensive rats after a period of 1 hr for a dose of 50 mg/kg po; format: functional, organism-based; design: dose 50 mg/kg; details: Artery; in short: as §2
Rattus norvegicus [9] = assay: The antihypertensive activity as percentage fall in systolic blood pressure in spontaneously hypertensive rats after a period of 4 hr for a dose of 100 mg/kg po; NS=Not significant; format: functional, organism-based; design: dose 100 mg/kg; details: Artery; in short: as §2
[10] = as §1; format: physicochemical; details: 1-octanol/phosphate buffer, pH 7.4; remark: listed apart in the source
In short: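 Octanol/buffer distribution measured at pH 7.4 in phosphate with sodium chloride. Either HPLC (0.004 M) or shake flask.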

Rattus norvegicus [11] = assay: Antihypertensive activity as percentage fall in systolic blood pressure in spontaneously hypertensive rats after a period of 1 hr for a dose of 50 mg/kg po; NS=Not significant; format: functional, organism-based; design: dose 50 mg/kg; details: Artery
In short: (§3)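 Male Okamoto-Aoki SHR, trained, in groups of four matched for systolic pressure, with a concurrent vehicle control group. Oral dosing on two consecutive mornings, in water as solution or suspension at 0.1 mL/10 g. On day 2 rats were restrained at 30.0 ± 1.0 °C. Tail-cuff systolic pressure, four traces per rat, read at each hour. Per cent fall versus control; 1-tail t test, p ≤ 0.05.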

Rattus norvegicus [12] = assay: The antihypertensive activity as percentage fall in systolic blood pressure in spontaneously hypertensive rats after a period of 4 hr for a dose of 75 mg/kg po; NS=Not significant; format: functional, organism-based; design: dose 75 mg/kg; details: Artery; in short: as §3
Rattus norvegicus [13] = assay: The antihypertensive activity as percentage fall in systolic blood pressure in spontaneously hypertensive rats after a period of 3 hr for a dose of 75 mg/kg po; NS=Not significant; format: functional, organism-based; design: dose 75 mg/kg; details: Artery; in short: as §3
Rattus norvegicus [14] = assay: The antihypertensive activity as percentage fall in systolic blood pressure in spontaneously hypertensive rats after a period of 1 hr for a dose of 50 mg/kg po
Rattus norvegicus [15] = assay: The antihypertensive activity as percentage fall in systolic blood pressure in spontaneously hypertensive rats after a period of 2 hr for a dose of 50 mg/kg po

logD [1]: 1.21
SMILES: CC1NC(=O)OC12CCN(CC(O)C1COc3ccccc3O1)CC2 (centres undefined)
Decrease in blood pressure (Rattus norvegicus [2]): 15% | Decrease in blood pressure (Rattus norvegicus [3]): Not significant | Decrease in blood pressure (Rattus norvegicus [4]): 14% | Decrease in blood pressure (Rattus norvegicus [5]): Not significant | Decrease in blood pressure (Rattus norvegicus [6]): Not significant | Decrease in blood pressure (Rattus norvegicus [7]): 15% | Decrease in blood pressure (Rattus norvegicus [8]): Not significant | Decrease in blood pressure (Rattus norvegicus [9]): inactive

SMILES: CCN1CC2(CCN(CCc3c[nH]c4ccccc34)CC2)OC1=O
Decrease in blood pressure (Rattus norvegicus [3]): Not significant | Decrease in blood pressure (Rattus norvegicus [5]): Not significant | Decrease in blood pressure (Rattus norvegicus [6]): Not significant | logD [10]: 1.92 | Decrease in blood pressure (Rattus norvegicus [11]): inactive

SMILES: CC(C)N1CC2(CCN(CCc3c[nH]c4ccccc34)CC2)OC1=O
Decrease in blood pressure (Rattus norvegicus [12]): inactive | Decrease in blood pressure (Rattus norvegicus [13]): inactive | Decrease in blood pressure (Rattus norvegicus [14]): 22% | Decrease in blood pressure (Rattus norvegicus [15]): 9% | logD [10]: 2.4
